Calls of active or inactive are those of the source.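 Rule for the calls, unless noted: active = a full or partial loss of lipid-probe fluorescence in the fish gall bladder, intestine or both, judged by eye; inactive = no fluorescence loss, or compound toxic to the fish.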

Experiment [1] is described as follows: inhibitors of TNFa-induced NFkB p65 translocation, primary screen, imaging, HUVEC, MLSMR starter and 10KST1 sets (AID 438;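 active = inhibition above 20% together with a positive visual image hit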;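 note: compound added about 3h40 before a 20 min TNFalpha stimulation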;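 for inhibition: signal is the nuclear over cytoplasmic p65 intensity ratio per well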). To be noted: HUVEC TNFa-induced p65 nuclear translocation; cell count: measured here: nuclei count (cytotoxicity indicator), at 2.08 µM; inhibition: at 2 µM, stronger effect = higher value, 0% TNFa-plus-vehicle, 100% no-TNFa wells.
Experiment [2] can be described thus: reduction of polyQ htt aggregates in cells – imaging, exon1htt(103Q)mCFP cells, high-content imaging, primary screen (AID 483;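 active = visual image review flags a hit and inhibition of aggregation exceeds 20%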;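 note: compound exposure lasted 3 days before fixation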;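 for nuclei count: percent of the per-plate median nuclei count of sample wells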). To be noted: exon1htt(103Q)mCFP cell line, aggregate imaging, at 2 µM; inhibition of aggregation: stronger effect = higher value; nuclei count: measured here: cell count, toxicity.
Experiment [3] in a line: endothelial E-selectin expression blockers – imaging, HUVEC, immunofluorescence, MLSMR starter and 10KST1 sets, primary screen (AID 487;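 active = visually confirmed hit in the image check and inhibition above 20%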;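 for inhibition: signal is fraction of cell area covered by stained E-selectin grains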;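 for nuclei count: 100% = median nuclei count of all wells on the same plate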). To be noted: HUVEC TNFalpha-induced E-selectin immunofluorescence imaging, at 2 µM; inhibition: stronger effect = higher value; nuclei count: measured here: cell number, toxicity.
Experiment [4] concerns the target Voltage-gated potassium channel subunit beta-2 (Rattus norvegicus) (UniProt P62483). As to the kind of experiment: inhibitors of rat Kvbeta2 reductase activity – biochemical, NADPH fluorescence, primary screen (AID 622;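 active = fluorescence slope higher than the sample average by over 3 SD, cut at about -0.22 in these data, passing the limit was not always enough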;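 note: slope of raw intensity against log time taken from 70 to 1610 s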). Particulars: recombinant KvBeta, 4-cyanobenzaldehyde reduction, at 10 µM, stronger effect = higher value.
Experiment [5] shares this target. As to the kind of experiment: enhancers of rat Kvbeta2 NADPH turnover – biochemical, NADPH fluorescence, primary screen (AID 623;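 active = NADPH fluorescence slope more negative than the mean of all samples by about 3 SD, 99.7% confidence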;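 note: fluorescence intensity change per second fitted from 20 to 320 s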). Particulars: Recombinant KvBeta, NADPH fluorescence decrease slope, 10 min; at 10 µM; stronger effect = lower value.
For experiment [6], the target named is Alpha-2C adrenergic receptor (Homo sapiens) (UniProt P18825). As to the kind of experiment: compounds altering alpha2C-coupled GIRK flux – cell-based, HEK293 alpha2C/GIRK1/2, thallium flux, primary screen (AID 624;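 active = fluorescence slope after compound addition differing from the mean of all screened samples at 99.7% confidence, in either direction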;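 note: slope of fluorescence ratio to pre-addition baseline per second over 15 to 24 s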). Particulars: thallium flux BTC fluorescence, at 10 µM, actives lie on both sides.
Experiment [7] is described as follows: inhibitors of larval lipid processing in zebrafish, primary screen, whole organism, PED6 fluorescence, gall bladder and intestine (AID 686).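 Note: larvae 5 to 7 days old with five fish per well; signal comes from phospholipase A2 cleavage of quenched PED6 carried via bile.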 Particulars: Zebrafish larvae PED6 lipid processing, fluorescence scoring; screened at 20 µM (by protocol). In short, it runs like this: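 Doses: 20 µM single dose. Test system: live zebrafish larvae aged 5-7 days, whole organism. Quantity: five larvae per well. Measured by: By-eye fluorescence microscopy. Reagent: ingested quenched lipid PED6 at 100 nM. Read-out: visual per-well fluorescence inhibition score. Times: overnight exposure of larvae to compound plus PED6.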

A short description of experiment [8]: blockers of RIG-like receptor reporter activation – cell-based, Sendai virus stimulus, luciferase, 10K MLSCN set, TLR/RLR signaling modifier project, primary screen (AID 602276;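 active = inhibition at or above 50% at 10 µM; inactive = inhibition below 50%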;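 note: firefly luciferase from ISG56 promoter only with Renilla not read in this screen; 0% = Sendai virus plus DMSO and 100% = medium plus DMSO without virus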). To be noted: HEK293 RL24 IRF3 luciferase reporter, at 10 µM, stronger effect = higher value. In general terms: Reporter assays use an easily measured gene product as a stand-in for the process of interest.

A short description of experiment [9]: TLR3 IRF3 reporter activation blockers – cell-based, poly I:C stimulus, luciferase, 10K MLSCN set, primary screen (AID 602277;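 active = inhibition of the reporter signal at or above 50%; inactive = inhibition below 50%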). Particulars: HEK293-TLR3 RL24 IRF3 luciferase reporter, at 10 µM, stronger effect = higher value.

Alpha-2C adrenergic receptor (Homo sapiens), sequence (P18825 whole entry, looked up): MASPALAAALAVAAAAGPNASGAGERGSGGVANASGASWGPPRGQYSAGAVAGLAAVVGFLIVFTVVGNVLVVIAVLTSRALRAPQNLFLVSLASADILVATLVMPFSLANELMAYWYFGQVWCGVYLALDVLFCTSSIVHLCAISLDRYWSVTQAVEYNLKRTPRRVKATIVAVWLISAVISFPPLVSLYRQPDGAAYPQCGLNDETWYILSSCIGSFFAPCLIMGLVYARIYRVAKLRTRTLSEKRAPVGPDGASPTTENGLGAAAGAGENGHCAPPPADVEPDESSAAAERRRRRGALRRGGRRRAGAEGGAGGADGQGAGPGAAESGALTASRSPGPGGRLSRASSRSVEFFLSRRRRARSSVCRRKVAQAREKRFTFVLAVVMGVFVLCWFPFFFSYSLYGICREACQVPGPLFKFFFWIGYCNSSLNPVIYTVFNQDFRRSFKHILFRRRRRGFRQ
Voltage-gated potassium channel subunit beta-2 (Rattus norvegicus), sequence (P62483 whole entry, looked up): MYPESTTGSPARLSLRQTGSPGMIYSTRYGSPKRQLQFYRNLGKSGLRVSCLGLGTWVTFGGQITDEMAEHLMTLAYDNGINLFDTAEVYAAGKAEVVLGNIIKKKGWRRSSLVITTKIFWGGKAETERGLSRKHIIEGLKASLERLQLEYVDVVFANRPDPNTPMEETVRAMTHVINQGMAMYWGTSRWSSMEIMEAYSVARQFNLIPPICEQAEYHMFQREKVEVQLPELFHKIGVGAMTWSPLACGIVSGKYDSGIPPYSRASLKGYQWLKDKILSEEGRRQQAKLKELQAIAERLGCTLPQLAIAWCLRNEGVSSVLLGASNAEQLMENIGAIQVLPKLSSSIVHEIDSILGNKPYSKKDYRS

Usually inhibition stands for the change of the read-out against control, counted positive when it falls. In the case of `COc1ccc2cc(C(c3nnnn3C(C)(C)C)N3CCc4ccccc4C3)c(=O)[nH]c2c1` (centres undefined), in experiment [1], the cell count came to 311. Moreover, the inhibition was 11.9% (inactive) in experiment [1], 1% (inactive) in experiment [3], 24.2% (inactive) in [8] and 44.5% (inactive) in experiment [9]. For the same compound, the inhibition of aggregation in experiment [2] is 5.3% (inactive). Also, the nuclei count amounted to 100% in [2] and 94.4% in experiment [3]. For the same compound, the fluorescence slope in [4] is -0.347 (inactive). Besides, the NADPH fluorescence slope in experiment [5] was -5.8e-05 (inactive). Further, in experiment [6], the slope was 0.00475 (inactive). Also, the outcome in experiment [7] was inactive.
For `O=C1c2oc3ccccc3c(=O)c2C(c2cccnc2)N1Cc1ccco1` (centres undefined), in experiment [1], the cell count was determined as 389. In addition, the inhibition in experiment [1] was -2.7% (inactive); in experiment [3], -107% (inactive); in [8] it was -0.371% (inactive); in experiment [9], 8.46% (inactive). Also, the inhibition of aggregation in experiment [2] is -2.7% (inactive). In addition, the values for the nuclei count in experiment [2] and in experiment [3] were 110% and 111%, respectively. Moreover, in experiment [4], the fluorescence slope is -0.48 (inactive). For the same compound, the NADPH fluorescence slope in [5] is -3.2e-05 (inactive). Besides, the slope in experiment [6] is 0.00687 (inactive). Moreover, in experiment [7], the result was inactive.
`COc1ccc(NC(=O)CSc2ccccn2)cc1OC`: in experiment [1], the cell count is 554. Moreover, the inhibition in experiment [1] was -42.2% (inactive); in experiment [3] it was 10.4% (inactive); in [8], -19.5% (inactive); in experiment [9], -27.7% (inactive). In [2], the inhibition of aggregation was 5.1% (inactive). The nuclei count in experiment [2] worked out at 107%; in experiment [3] it was 88.2%. Besides, in [4], the fluorescence slope was -0.384 (inactive). For the same compound, in experiment [5], the NADPH fluorescence slope was -1.5e-05 (inactive). For the same compound, the slope in experiment [6] is 0.00501 (inactive). Moreover, the compound was called inactive in experiment [7].
As for `CCOc1ccc(CCNc2nc3c(c(=O)n(C)c(=O)n3C)n2CC)cc1OCC`, the cell count in experiment [1] amounted to 602. Also, the inhibition in experiment [1] was 6.3% (inactive); in [3], -23.5% (inactive); in [8] it was 18.8% (inactive); in [9], 9% (inactive). In experiment [2], the inhibition of aggregation is -0.6% (inactive). Also, the nuclei count is 89.6% in experiment [2] and 119% in [3]. In addition, in experiment [4], the fluorescence slope is -0.305 (inactive). Also, in experiment [5], the NADPH fluorescence slope was 3.7e-06 (inactive). Moreover, the slope in experiment [6] was 0.00587 (inactive). Moreover, the compound was called inactive in experiment [7].
As to `Cc1cccc(NC(=O)CCCCCN2C(=O)c3ccccc3C2=O)n1`, in experiment [1], the cell count was 495. Besides, the inhibition is -4.8% (inactive) in experiment [1], -68.6% (inactive) in experiment [3], 15.6% (inactive) in [8] and 15.2% (inactive) in experiment [9]. The inhibition of aggregation in experiment [2] was -19.8% (inactive). In addition, the nuclei count in experiment [2] was determined as 103%; in [3], 167%. Also, the fluorescence slope in experiment [4] was -0.44 (inactive). Moreover, in experiment [5], the NADPH fluorescence slope was -6.5e-05 (inactive). In experiment [6], the slope was 0.00404 (inactive). Also, in experiment [7], the outcome was inactive.
Consider `CCCCc1c(O)nc(SCC(=O)Nc2ccc3c(c2)CCC3)[nH]c1=O`, for which the cell count in experiment [1] is 569. For the same compound, the inhibition in [1] is -18.3% (inactive); in experiment [3], -5.9% (inactive); in [8] it was 10.6% (inactive); in [9] it was 7.8% (inactive). The inhibition of aggregation in experiment [2] was -3% (inactive). Besides, the nuclei count in experiment [2] amounted to 75.8%; in [3], 87.2%. Further, the fluorescence slope in [4] is -0.368 (inactive). The NADPH fluorescence slope in experiment [5] is -6.1e-05 (inactive). The slope in [6] was 0.00495 (inactive). Besides, in experiment [7], the call was inactive.
In the case of `COc1ccc(NC(=O)Nc2ccc(N3CCCC3=O)cc2)cc1OC`, the cell count in experiment [1] is 462. Besides, the inhibition is 4% (inactive) in [1], -4.9% (inactive) in experiment [3], 4.01% (inactive) in experiment [8] and -16.1% (inactive) in experiment [9]. The inhibition of aggregation in experiment [2] was -6.3% (inactive). The values for the nuclei count in [2] and in experiment [3] were 102% and 120%, respectively. Moreover, the fluorescence slope in experiment [4] is -0.368 (inactive). Also, the NADPH fluorescence slope in [5] is -3.2e-05 (inactive). For the same compound, the slope in experiment [6] was 0.0047 (inactive). In addition, the result in experiment [7] was inactive.
`Cc1ccc(S(=O)(=O)C(C#N)c2nc3ccccc3nc2OC(C)C)cc1` (centres undefined): the cell count in experiment [1] worked out at 493. In addition, the inhibition was 0% (inactive) in experiment [1], -79.1% (inactive) in experiment [3], 9.93% (inactive) in experiment [8] and 10.6% (inactive) in [9]. Besides, the inhibition of aggregation in experiment [2] was -10.6% (inactive). Also, the nuclei count came to 103% in [2] and 114% in experiment [3]. Besides, the fluorescence slope in experiment [4] is -0.38 (inactive). For the same compound, the NADPH fluorescence slope in experiment [5] is -8.6e-05 (inactive). Besides, in [6], the slope was 0.00476 (inactive). The compound was classed as inactive in [7].
Take `COC(=O)CN(Cc1ccco1)S(=O)(=O)c1ccccc1`: the cell count in experiment [1] came out at 554. The inhibition in [1] is -13.3% (inactive); in [3], -9.7% (inactive); in experiment [8], 7.73% (inactive); in [9] it was 6.21% (inactive). Besides, the inhibition of aggregation in [2] is -8.4% (inactive). Further, the nuclei count in [2] was 111%; in experiment [3], 112%. Moreover, the fluorescence slope in experiment [4] is -0.351 (inactive). Also, the NADPH fluorescence slope in experiment [5] was -5.1e-05 (inactive). Further, the slope in [6] was 0.00494 (inactive). In addition, the outcome in [7] was inactive.
Consider `COc1ccccc1C(=O)NCC(=O)Nc1ccccc1`, for which the cell count in experiment [1] was found to be 258. Also, the inhibition was -2.3% (inactive) in [1], 59% (inactive) in experiment [3], 6.26% (inactive) in [8] and 8.93% (inactive) in experiment [9]. The inhibition of aggregation in [2] is 14.2% (inactive). For the same compound, the figures for the nuclei count in experiment [2] and in experiment [3] were 94.4% and 27.8%, respectively. Further, the fluorescence slope in [4] is -0.451 (inactive). Besides, the NADPH fluorescence slope in [5] was -4.6e-05 (inactive). The slope in experiment [6] was 0.00528 (inactive). Moreover, the result in [7] was inactive.
Regarding `Cc1nc(-c2ccccc2)sc1C(N)=O`, the cell count in [1] stood at 424. Moreover, the inhibition in experiment [1] was 4.7% (inactive); in experiment [3], -40.1% (inactive); in [8] it was -21.5% (inactive); in [9], -49.1% (inactive). Moreover, the inhibition of aggregation in experiment [2] was 25.4% (inactive). Further, the nuclei count in experiment [2] is 104%; in [3], 117%. Besides, in [4], the fluorescence slope is -0.524 (inactive). For the same compound, the NADPH fluorescence slope in [5] was 1.6e-05 (inactive). In experiment [6], the slope was 0.0052 (inactive). The call in experiment [7] was inactive.
Consider `c1ccc2c(SCc3cn4cccnc4n3)ncnc2c1`, for which the cell count in experiment [1] was 553. Besides, the inhibition was -14.3% (inactive) in experiment [1], 6.3% (inactive) in [3], 3.66% (inactive) in experiment [8] and -0.28% (inactive) in experiment [9]. For the same compound, the inhibition of aggregation in experiment [2] was 0.5% (inactive). For the same compound, the figures for the nuclei count in experiment [2] and in experiment [3] were 109% and 93.9%, respectively. The fluorescence slope in experiment [4] was -0.341 (inactive). Also, the NADPH fluorescence slope in experiment [5] was -5.7e-05 (inactive). For the same compound, the slope in experiment [6] was 0.00553 (inactive). The call in experiment [7] was inactive.
